Reference: ChEMBL document CHEMBL4602706, “Natural Product Evodiamine with Borate Trigger Unit: Discovery of Potent Antitumor Agents against Colon Cancer” (ACS Med Chem Lett, 2020)
Calls of active or inactive are those of the source. The calls are words filed in the database; no cut-off is given here.

How the values were obtained:
HCT-116 = assay: Antiproliferative activity against human HCT116 cells incubated for 72 hrs by CCK8 assay; type: functional, cell-based; settings: Homo sapiens, HCT-116, 72 h; read-out: IC50
Method in brief: (§1)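 HCT116, MCF-7 and A549 human cancer cell lines; antiproliferative activity read out by CCK8 assay. Evodiamine derivatives and camptothecin served as positive controls.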

MCF7 = assay: Antiproliferative activity against human MCF7 cells incubated for 72 hrs by CCK8 assay; type: functional, cell-based; settings: Homo sapiens, MCF7, 72 h; read-out: IC50; method in brief: as §1
A549 = assay: Antiproliferative activity against human A549 cells incubated for 72 hrs by CCK8 assay; type: functional, cell-based; settings: Homo sapiens, A549, 72 h; read-out: IC50; method in brief: as §1
[1] = target: T1, DNA topoisomerase 1 (Homo sapiens) (UniProt P11387); assay: Inhibition of Top1 (unknown origin) at 500 uM using supercoiled pBR322 plasmid DNA as substrate incubated for 15 mins by PI staining based agarose gel electrophoresis analysis
T1 sequence (whole entry): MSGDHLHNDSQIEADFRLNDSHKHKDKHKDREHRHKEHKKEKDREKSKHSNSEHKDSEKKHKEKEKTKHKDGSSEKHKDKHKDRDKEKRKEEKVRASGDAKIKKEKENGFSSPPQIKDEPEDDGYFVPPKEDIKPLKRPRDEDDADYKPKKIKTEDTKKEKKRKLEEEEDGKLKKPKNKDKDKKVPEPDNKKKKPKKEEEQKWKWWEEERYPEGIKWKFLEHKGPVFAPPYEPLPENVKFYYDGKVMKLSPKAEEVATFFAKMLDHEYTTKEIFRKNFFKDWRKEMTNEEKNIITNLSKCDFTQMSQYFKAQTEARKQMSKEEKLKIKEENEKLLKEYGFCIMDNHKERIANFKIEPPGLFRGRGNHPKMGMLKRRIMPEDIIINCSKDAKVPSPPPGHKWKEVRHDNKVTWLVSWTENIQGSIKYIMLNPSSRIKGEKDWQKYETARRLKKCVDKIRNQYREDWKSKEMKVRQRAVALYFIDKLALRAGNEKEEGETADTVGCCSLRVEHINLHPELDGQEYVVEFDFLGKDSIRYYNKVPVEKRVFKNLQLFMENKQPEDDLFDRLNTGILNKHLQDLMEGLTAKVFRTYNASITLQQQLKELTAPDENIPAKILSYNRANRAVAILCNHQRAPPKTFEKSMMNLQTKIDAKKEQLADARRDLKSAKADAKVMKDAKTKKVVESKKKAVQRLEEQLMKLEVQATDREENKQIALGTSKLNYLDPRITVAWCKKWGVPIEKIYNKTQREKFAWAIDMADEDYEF
Method in brief: (§2)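 Top1 inhibition tested at 500, 250 and 125 μM, and over 27.9 to 250 μM for selected compounds.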

[2] = target: T1, DNA topoisomerase 1 (Homo sapiens); assay: Inhibition of Top1 (unknown origin) at 125 uM using supercoiled pBR322 plasmid DNA as substrate incubated for 15 mins by PI staining based agarose gel electrophoresis analysis; method in brief: as §2
[3] = target: T2, DNA topoisomerase II (Homo sapiens) (UniProt P11388+Q02880); assay: Inhibition of Top2 (unknown origin) at 50 uM using supercoiled pBR322 plasmid DNA as substrate incubated for 30 mins by PI staining based agarose gel electrophoresis analysis; type: protein assay
[4] = Inhibition of porcine brain tubulin polymerization measured at 1 min interval for 15 to 30 mins by spectrophotometric method; set-up: species or system Sus scrofa
[5] = target: T2, DNA topoisomerase II (Homo sapiens); assay: Inhibition of Top2 (unknown origin) using supercoiled pBR322 plasmid as substrate incubated for 30 mins by PI staining based agarose gel electrophoresis analysis; type: protein assay
[6] = Drug metabolism in human HCT116 cells assessed as 3-Fluoro-10-hydroxy-14-methyl-8,13,13b,14-tetrahydro-7H-indolo[2',3':3,4]pyrido[2,1-b]quinazolin-5-one release by measuring retention time incubated for 8 hrs by UPLC-QTOF/MS analysis; type: ADME, cell-based; settings: hct-116, 8 h
Method in brief: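 Compounds incubated with HCT116 cells; culture media analysed by HPLC after 8, 48 and 72 h. Relative release rate taken from relative peak areas; parent and product identified by retention time.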

[7] = Metabolic stability in mouse liver microsomes assessed as half life at 1 uM preincubated with compound followed by NADPH addition measured upto 45 mins by LC-MS/MS analysis; type: ADME, Microsome
Method in brief: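 In vitro stability in liver microsomes; terminal half-life determined.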

SMILES | IC50 (HCT-116) [nM] | IC50 (MCF7) [nM] | IC50 (A549) [nM] | inhibition [1] | inhibition [2] | inhibition [3] | IC50 [4] [nM] | inhibition [5] | half-life at 1 µM [7] [min] | Retention_time [6] [min]
CN1c2ccc(F)cc2C(=O)N2CCc3c([nH]c4ccc(B5OC(C)(C)C(C)(C)O5)cc34)C21 (stereo unspecified) | 170 | 960 | 110 |  |  |  |  |  |  | 
CC[C@@]1(O)C(=O)OCc2c1cc1n(c2=O)Cc2cc3ccccc3nc2-1 [CAMPTOTHECIN] | 9 | 84 | 39 |  |  |  |  |  |  | 
COc1cc([C@@H]2c3cc4c(cc3[C@@H](O[C@@H]3O[C@@H]5CO[C@@H](C)O[C@H]5[C@H](O)[C@H]3O)[C@H]3COC(=O)[C@H]23)OCO4)cc(OC)c1O |  |  |  |  |  |  |  | Active |  | 
CN1c2ccc(F)cc2C(=O)N2CCc3c([nH]c4ccc(O)cc34)C21 (stereo unspecified) | 27 | 31 | 29 | Active |  |  |  |  | 3.69 | 7.3
CN1c2ccccc2C(=O)N2CCc3c([nH]c4ccc(O)cc34)C21 (stereo unspecified) | 55 | 270 | 84 | Active |  |  |  |  |  | 

Now from value to molecule, other results behind:

IC50 (HCT-116) [nM] | IC50 (MCF7) [nM] | IC50 (A549) [nM] | inhibition [1] | inhibition [2] | inhibition [3] | IC50 [4] [nM] | inhibition [5] | half-life at 1 µM [7] [min] | SMILES | Retention_time [6] [min]
4180 | 4130 | 3440 |  |  |  |  |  |  | CN1c2ccccc2C(=O)N2CCc3c(n(C(=O)OC(C)(C)C)c4ccc(OCc5ccc(B6OC(C)(C)C(C)(C)O6)cc5)cc34)C21 (stereo unspecified) | 
52 | 140 | 130 | Active | Active | Active | 25700 |  |  | CN1c2ccccc2C(=O)N2CCc3c([nH]c4ccc(OC(=O)OCc5ccc(B(O)O)cc5)cc34)C21 (stereo unspecified) | 
2170 | 7850 | 2230 |  |  |  |  |  |  | CN1c2ccc(F)cc2C(=O)N2CCc3c(n(C(=O)OC(C)(C)C)c4ccc(OCc5ccc(B6OC(C)(C)C(C)(C)O6)cc5)cc34)C21 (stereo unspecified) | 
4910 | 2390 | 2130 |  |  |  |  |  |  | CN1c2ccc(F)cc2C(=O)N2CCc3c(n(C(=O)OC(C)(C)C)c4ccc(OCc5ccc(B(O)O)cc5)cc34)C21 (stereo unspecified) | 
100 | 160 | 390 |  |  |  |  |  |  | CN1c2ccccc2C(=O)N2CCc3c([nH]c4ccc(OCc5ccc(B6OC(C)(C)C(C)(C)O6)cc5)cc34)C21 (stereo unspecified) | 
